In ChEMBL document CHEMBL1649328, “Assessment of pandemic and seasonal influenza A (H1N1) virus susceptibility to neuraminidase inhibitors in three enzyme activity inhibition assays” (Antimicrob Agents Chemother, 2010) one finds IC50 data, which are given here for two compounds.

The IC50 is the midpoint of a concentration-inhibition curve. A lower IC50 goes with greater potency in that assay.

What all share (format): functional, organism-based
Experiment [1] deals with Influenza A virus. Kind of experiment: Antiviral activity against influenza A (A/Washington/29/2009 (H1N1)) virus harboring neuraminidase H275Y mutant after 30 mins by NA-star substrate based chemiluminescent assay. An outline of the steps: (§1)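 Titrated virus in NA-Star buffer (26 mM MES, 4 mM CaCl2, pH 6.0) was preincubated with ten half-log inhibitor dilutions (0.03–1,000 nM final) for 30 min at 37°C, then with substrate for 30 min at room temperature. Accelerator solution was added and luminescence read for 0.1 s. IC50 came from a Vmax·[1−x/(K+x)] fit, mean of ≥3 experiments.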

In experiment [2] the test system is Influenza A virus. Kind of experiment: Antiviral activity against influenza A (A/Montana/02/2009 (H1N1)) virus harboring neuraminidase H275Y mutant after 16 to 18 hrs by fetuin substrate based colorimetric assay. In a few lines:
(§2)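 Colorimetric NA inhibition with fetuin substrate. Virus was diluted in NA-Star buffer (26 mM MES, 4 mM CaCl2, pH 6.0) to give OD549 of 0.4–0.8 after 18 h. It was preincubated with ten half-log inhibitor dilutions (0.03–1,000 nM final) for 1 h at 37°C, then with fetuin (5.5 mg/ml final) for 16–18 h at 37°C. Released sialic acid was read at 549 nm after periodate/TBA reaction and butanol extraction. IC50 came from a Vmax·[1−x/(K+x)] fit, mean of ≥2 experiments.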

Experiment [3] relates to Influenza A virus. Kind of experiment: Antiviral activity against influenza A (A/Singapore/57/2009 (H1N1)) virus harboring neuraminidase H275Y mutant after 16 to 18 hrs by fetuin substrate based colorimetric assay. An outline of the steps:
as §2

Experiment [4] concerns Influenza A virus. The experiment is described as follows: Antiviral activity against influenza A (A/Washington/29/2009 (H1N1)) virus harboring neuraminidase H275Y mutant after 30 mins by MUNANA substrate based fluorometric assay. In a few lines: (§3)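 Fluorometric NA inhibition with MUNANA (100 μM final). Titrated virus in NA-Star buffer (26 mM MES, 4 mM CaCl2, pH 6.0) was preincubated with ten half-log inhibitor dilutions (0.03–1,000 nM final) for 30 min at 37°C, then with substrate for 30 min at 37°C. The reaction was stopped with 0.1 M glycine in 25% ethanol, pH 10.7, and 4-methylumbelliferone was read at ex 365/em 450 nm. IC50 came from a Vmax·[1−x/(K+x)] fit, mean of ≥3 experiments.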

The subject of experiment [5] is Influenza A virus. The experiment is described as follows: Antiviral activity against influenza A (A/North Carolina/01/2009 (H1N1)) virus harboring neuraminidase H275Y mutant after 16 to 18 hrs by fetuin substrate based colorimetric assay. In a few lines:
as §2

For experiment [6], the system named is Influenza A virus. Kind of experiment: Antiviral activity against influenza A (A/Singapore/57/2009 (H1N1)) virus harboring neuraminidase H275Y mutant after 30 mins by MUNANA substrate based fluorometric assay. An outline of the steps: as §3
The test system of experiment [7] is Influenza A virus. The experiment is described as follows: Antiviral activity against influenza A (A/Osaka/180/2009 (H1N1)) virus harboring neuraminidase H275Y mutant after 30 mins by NA-star substrate based chemiluminescent assay. An outline of the steps:
as §1

The subject of experiment [8] is Influenza A virus. The experiment is described as follows: Antiviral activity against influenza A (A/North Carolina/01/2009 (H1N1)) virus harboring neuraminidase H275Y mutant after 30 mins by NA-star substrate based chemiluminescent assay. In a few lines:
as §1

The test system of experiment [9] is Influenza A virus. The experiment is described as follows: Antiviral activity against influenza A (A/North Carolina/01/2009 (H1N1)) virus harboring neuraminidase H275Y mutant after 30 mins by MUNANA substrate based fluorometric assay. An outline of the steps:
as §3

In experiment [10] the test system is Influenza A virus. Kind of experiment: Antiviral activity against influenza A (A/Hong Kong/2369/2009 (H1N1)) virus harboring neuraminidase H275Y mutant after 30 mins by NA-star substrate based chemiluminescent assay. An outline of the steps: as §1
Experiment [11] relates to Influenza A virus. The experiment is described as follows: Antiviral activity against influenza A (A/Osaka/180/2009 (H1N1)) virus harboring neuraminidase H275Y mutant after 16 to 18 hrs by fetuin substrate based colorimetric assay. In a few lines: as §2
Experiment [12] deals with Influenza A virus. The experiment is described as follows: Antiviral activity against influenza A (A/Osaka/180/2009 (H1N1)) virus harboring neuraminidase H275Y mutant after 30 mins by MUNANA substrate based fluorometric assay. In a few lines:
as §3

The test system of experiment [13] is Influenza A virus. Kind of experiment: Antiviral activity against influenza A (A/Hong Kong/2369/2009 (H1N1)) virus harboring neuraminidase H275Y mutant after 30 mins by MUNANA substrate based fluorometric assay. An outline of the steps: as §3
The subject of experiment [14] is Influenza A virus. Kind of experiment: Antiviral activity against influenza A (A/Montana/02/2009 (H1N1)) virus harboring neuraminidase H275Y mutant after 30 mins by NA-star substrate based chemiluminescent assay. In a few lines: as §1
The subject of experiment [15] is Influenza A virus. Kind of experiment: Antiviral activity against influenza A (A/Montana/02/2009 (H1N1)) virus harboring neuraminidase H275Y mutant after 30 mins by MUNANA substrate based fluorometric assay. An outline of the steps:
as §3

Experiment [16] deals with Influenza A virus. Kind of experiment: Antiviral activity against influenza A (A/Singapore/57/2009 (H1N1)) virus harboring neuraminidase H275Y mutant after 30 mins by NA-star substrate based chemiluminescent assay. An outline of the steps: as §1
The test system of experiment [17] is Influenza A virus. Kind of experiment: Antiviral activity against influenza A (A/Hong Kong/2369/2009 (H1N1)) virus harboring neuraminidase H275Y mutant after 16 to 18 hrs by fetuin substrate based colorimetric assay. In a few lines:
as §2

Experiment [18] relates to Influenza A virus. The experiment is described as follows: Antiviral activity against influenza A (A/Washington/29/2009 (H1N1)) virus harboring neuraminidase H275Y mutant after 16 to 18 hrs by fetuin substrate based colorimetric assay. In a few lines: as §2

On to `CO[C@@H]([C@@H]1OC(C(=O)O)=C[C@H](NC(=N)N)[C@H]1NC(C)=O)[C@H](O)CO` [LANINAMIVIR], for which the 50% inhibitory concentration (IC50) was found to be 0.82 nM in experiment [1]; 0.82 nM in experiment [2]; 1.12 nM in experiment [3]; 1.19 nM in experiment [4]; 0.89 nM in [5]; 0.87 nM in experiment [6]. For the same compound, the IC50 stood at 0.48 nM in [7]; 0.34 nM in experiment [8]; 0.92 nM in [9]; 0.78 nM in experiment [10]; 3.32 nM in experiment [11]; 1.43 nM in experiment [12]. Besides, the IC50 in experiment [13] was 1.08 nM; in [14], 0.34 nM; in experiment [15], 1.05 nM; in [16] it was 0.74 nM; in experiment [17] it was 2.16 nM; in experiment [18], 2.14 nM.
As to `CC(=O)N[C@H]1[C@H]([C@H](O)[C@H](O)CO)OC(C(=O)O)=C[C@@H]1NC(=N)N` [ZANAMIVIR], the IC50 in [1] was 0.51 nM; in experiment [2] it was 2.38 nM; in [3], 2.83 nM; in [4] it was 0.83 nM; in experiment [5], 1.96 nM; in experiment [6], 1 nM. The IC50 in [7] turned out to be 0.35 nM; in experiment [8], 0.42 nM; in [9], 1.16 nM; in experiment [10], 0.43 nM; in [11] it was 3.17 nM; in experiment [12], 1.29 nM. The half-maximal inhibitory concentration (IC50) in experiment [13] was found to be 1.02 nM; in [14], 0.42 nM; in [15] it was 1.15 nM; in experiment [16] it was 0.4 nM; in experiment [17], 3.61 nM; in experiment [18], 2.66 nM.
